Shown are actives, neighbours in structure and some others; about 3% of the full set was active somewhere.
HSF-1 act = increases HSF-1 driven luciferase reporter signal. NIH3T3-HGL HSF-1 luciferase reporter, MG132, 8 h; 100% = twice DMSO control signal. activation, % at 9 µM. 300,000 compounds, 1.7% hits. AID 504408;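 active = mean replicate activation of at least 50% with a set share of replicates each reaching 50%; inconclusive = only one of those two conditions met; inactive = mean below 50% and too few replicates reaching it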;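 also: 0% = median of the neutral control wells and 100% = twice that signal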
PfHsp90 set2 = inhibits growth of yeast expressing Plasmodium falciparum Hsp90. S. cerevisiae expressing PfHsp90, BacTiter-Glo ATP, 48 h; yeast lacking PDR1 and PDR3 efflux regulators. inhibition, % at 9.4 µM. 310,000 compounds, 0.32% hits. AID 504621;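 active = every replicate shows inhibition above about 80%, whatever the replicate mean, limit read from the data; inconclusive = mean inhibition reaches the set limit but some replicate falls short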;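 also: 0% = DMSO neutral controls and 100% = 20 µM radicicol positive controls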
CaV13 ICDI inh = Disruptors of the CACNA1D IQ motif to Ca2+-dependent inactivation inhibitor domain association, primary screening, Förster resonance energy transfer in intact living …; HEK cells, CFP/YFP FRET ICDI-IQ, plate reader, 10 min; percent FRET-ratio fall versus neutral wells; inhibition, % at 12.3 µM; 340,000 compounds, 0.098% hits; AID 743397;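 active = mean replicate inhibition of at least 30% and at least 1% of replicates passing that level; inconclusive = only one of the two criteria is met; inactive = neither criterion is met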;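 also: 0% = median of the neutral control wells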
PvdQ acylase = blocks Pseudomonas aeruginosa PvdQ acylase activity; purified PvdQ acylase, fluorescence plate reader; inhibition, % at 10 µM; 340,000 compounds, 0.063% hits; AID 488965; in the data active = inhibition above about 30%, passing the limit was not always enough; inconclusive = no clear call, values can overlap the other calls;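 also: 0% = vehicle neutral wells and 100% = reference inhibitor wells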
T cruzi inh = blocks replication of Trypanosoma cruzi. T. cruzi beta-gal in NIH3T3, luminescence, 90 h. inhibition, % (test concentration not listed). 300,000 compounds, 1.4% hits. AID 1885;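 active = mean inhibition across valid replicates above about 55%, limit read from the data; inconclusive = mean below that limit but half or more replicates reach it; inactive = mean below it, under half of replicates reach it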;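 also: signal also drops with host cell toxicity which is not excluded here; 0% = plate median of DMSO wells and 100% = zero luminescence signal; higher percent means less beta-gal luminescence so fewer parasites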
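System: Mouse NIH/3T3 fibroblasts infected with β-gal-expressing T. cruzi Tulahuen C4 | Quantity: NIH/3T3 cells, 5,000 per well | Reagent: 5000 reporter trypomastigotes per well | Dosing: Compound pinned at 50 nL/well, DMSO | Schedule: 3 h host attachment, then at least 90 h co-culture | Detection: GalScreen luminescence, 60 min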
N-glyco inh = blocks N-linked glycosylation in D54 reporter cells; 360,000 compounds, 0.23% hits; D54 ERlucT glycosylation luciferase reporter, 24 h; percent of 100 nM tunicamycin response; AID 588692; reporter increase, % at 12.5 µM;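 active = mean luciferase reporter signal, scaled so untreated is 0 and the glycosylation-blocking control 100, at or above a set limit in every replicate; inconclusive = mean reaches the limit but not every replicate does; inactive = mean below the limit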;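 also: luciferase carries N-glycosylation sites so blocking glycosylation raises the light; 0% = median of neutral control wells and 100% = median of 100 nM tunicamycin wells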
Numbers without * were called inactive; ? = inconclusive; . = no result given; + = active, no number.

SMILES	HSF-1 act	PfHsp90 set2	CaV13 ICDI inh	PvdQ acylase	T cruzi inh	N-glyco inh
Cc1ccc2oc(C(Cl)(Cl)Cl)cc(=O)c2c1	52*	.	-8	-11	4	1
COc1cc2c(cc1OC)C(c1cc(Br)ccc1F)N(C(=O)CCl)CC2 (centres undefined)	-97	8	-17	-4	65*	22
OC(CN1CCOCC1)Cn1c(-c2cccc(Cl)c2)nc2ccccc21 (centres undefined)	-2	.	-4	32*	12	-1
O=C(Oc1cccc2cccnc12)c1ccc(Br)o1	66*	-7	-2	-12	-21	0
COC(=O)[C@@]12C[C@@H](CC(=O)NCc3ccc(OC)c(OC)c3)C(=O)N(Cc3ccco3)C1=CCC(C)(C)C2	.	.	-16	.	.	.
COc1ccc(CNc2ccc3c(c2)CCC3)cc1Br	-20	3	19	-5	47	-5
COc1ccc(-c2cn(-c3ccc(Cl)cc3)c3[n+]2CCCCC3)cc1	-7	0	-5	-13	58*	1
C[C@@H]1CN(C(=O)OC(C)(C)C)CCN1c1ccc(N2CC[C@@H](O)C2)c(C#N)c1	.	.	-9	.	.	.
Fc1ccc(NC(=S)Nc2nccs2)cc1	64*	-45	-7	-10	66*	0
COc1cc(NC(=O)c2ccccc2OCc2ccccc2)cc(OC)c1OC	-27	-3	-19	5	12	28*
CC(=O)CSc1nc2ccc(Nc3nc(N4CCOCC4)nc(N4CCOCC4)n3)cc2s1	-2	.	-6	7	52	0
O=C(c1cc(COc2ccc(F)cc2Cl)on1)N1CCSCC1	84*	1	-8	-7	14	-2
CCCCN(C)Cc1c(C)[nH]c2c(Cl)cccc2c1=O	5	23	-9	-7	60*	3
Cc1cc2c(nc1C)CCCN2S(=O)(=O)c1cccs1	.	.	-10	.	.	.
Cc1ccccc1Nc1nc(-c2cccnc2)nc2ccccc12	29	3	-6	-8	59*	2
Cc1cnccc1CN(C)Cc1cn(C)nc1-c1ccc(Oc2ccccc2)cc1	9	3	-3	-10	70*	-8
Clc1ccc(SCCOCCN2CCCCC2)cc1	1	3	-3	-2	?	-2
CN(CC(=O)NCC1CCCO1)S(=O)(=O)c1ccc2ccccc2c1 (centres undefined)	.	.	-6	.	.	1
N#C/C(=C/c1ccccc1[N+](=O)[O-])c1nc(C2CC2)cs1	101*	-26	-15	10	6	-1
CC(C)(C)c1ccc(C(=O)N2CCC2(C)C(=O)NCC(F)(F)F)cc1 (centres undefined)	.	.	-5	.	.	1
C/C(=N\Nc1nc(C(C)(C)C)cs1)c1ccccc1	45	-5	-4	-2	73*	-13
CC(=O)c1cccc(N(CC(=O)Nc2ccccc2F)S(C)(=O)=O)c1	13	-17	6	16	-15	-1
CCOC(=O)c1nnn(CC(=O)N2N=C(c3ccc(Cl)cc3)CC2c2ccc(OC)cc2)c1C(=O)OCC (centres undefined)	-3	53	-6	-8	14	0
COc1ccc(C2C=C(C)Nc3nc4ccccc4n32)cc1 (centres undefined)	?	12	-8	-7	0	0
Cc1cccc(-n2cc(-c3ccc([N+](=O)[O-])cc3)[nH]c2=S)c1	71*	0	-6	0	-9	0
SMILES	HSF-1 act	PfHsp90 set2	CaV13 ICDI inh	PvdQ acylase	T cruzi inh	N-glyco inh
Fc1ccc(N=C2NN=C(c3cc(F)ccc3F)CS2)cc1	.	-103	-2	-24	.	0
COc1cc(C(=O)Oc2ccccc2/C=N/NC(=O)c2ccc(C)c(Cl)c2)cc(OC)c1OC	2	8	-6	2	55*	-8
CN(C)CCN1C(=O)C2C(C(=O)Nc3cc(Cl)cc(Cl)c3)C3C=CC2(O3)C1C(=O)NC1CCCCC1 (centres undefined)	85*	13	-3	5	11	-4
O=C(O)C(Cc1ccccc1)N1C(=O)C=CC1=O (centres undefined)	.	.	-4	.	.	-1
CCCCCn1cnc2sc(-c3ccccc3)cc2c1=O	57*	-12	-4	-25	15	-1
CN(C)CCNC(=O)/C(=C/c1ccc(-c2cccc([N+](=O)[O-])c2)o1)NC(=O)c1ccccc1	21	16	-6	2	8	-1
COc1cccc(CNC(=O)[C@H]2CCCN2C(=O)[C@H]2CCCN2C(=O)c2cccc(F)c2)c1	.	.	-10	.	.	.
O=C(OCc1cnc(Cl)s1)c1ccccc1Cl	25	16	.	-2	10	0
CCCCN(C)S(=O)(=O)c1ccc(C(=O)Nc2nnc(-c3cccs3)o2)cc1	-12	.	.	.	57*	.
O=C(NCCO)c1cc2c([nH]c3ccccc32)c(-c2ccccc2)n1	5	6	-3	-13	3	6
COC(=O)C1=C(C)N(Cc2ccc(C(F)(F)F)cc2)C(=NCc2ccccc2C(F)(F)F)NC1c1ccc(F)cc1 (centres undefined)	.	.	-4	.	.	.
Cc1ccc(C)c(NC2CCCCC2NS(=O)(=O)c2ccccc2)c1 (centres undefined)	83*	13	-17	6	-7	-4
COc1cc(C2C3=C(CC(C)(C)CC3=O)N(C)C3=C2C(=O)CC(C)(C)C3)ccc1O	11	21	5	3	-20	1
CCCCc1c(-c2ccccc2OC)ncn1Cc1cccc(OC)c1	.	.	-4	.	.	.
CCCCn1c(-c2cccc3ccccc23)nc2cc3[nH]c(=O)c(C(C)C)nc3cc21	37	19	-6	-7	63*	2
O=C(NC1CCCCCCC1)c1cccc(Cl)c1	8	-13	-4	74*	8	-1
CCCCCCOc1ccc(/C(C)=N/NC2=NCCN2)cc1[N+](=O)[O-]	?	14	-4	-11	66*	3
CN(C)S(=O)(=O)c1ccc(N2CCCC2)c(C(=O)Nc2nc(-c3ccc(F)c(F)c3)cs2)c1	-10	-13	-6	-13	42	2
O=c1ccsn1Cc1ccccc1	16	29	.	-15	67*	4
